Data set [1] is described as follows: Antioxidant activity assessed as DPPH radical scavenging activity after 30 mins under dark condition relative to rutin. In kind it is functional.
The nature of data set [2]: Ultraviolet radiation absorbing capacity of the compound at 315 to 400 nm. Particulars: 0.4 µM; call rule not given here. In kind it is physicochemical.
The nature of data set [3]: Antioxidant activity assessed as DPPH radical scavenging activity after 30 mins under dark condition. In kind it is functional. In a few lines: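 Serially diluted samples were run in replicates of four, and 200 μM DPPH (concentration as added) was added. MeOH served as the negative control and rutin (820 μM) as the positive control. A row without DPPH gave the background correction. Plates were held in the dark for 30 min, then read at 517 nm. IC50 was interpolated from % scavenging versus log concentration and reported as mean ± SD.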

`O=c1cc(-c2cc(O)c(O)c(-c3c(O)cc(O)c4c(=O)cc(-c5ccc(O)c(O)c5)oc34)c2)oc2cc(O)cc(O)c12`: the figures for the Activity in data set [1] and in data set [2] were 13% and “Active”, respectively. Also, the IC50 in data set [3] is 33.5 µM.

For `O=C1CC(c2cc(O)c(O)c(-c3c(O)cc(O)c4c(=O)cc(-c5ccc(O)c(O)c5)oc34)c2)Oc2cc(O)cc(O)c21` (racemic), the outcome in data set [2] was Active. For the same molecule, the IC50 in data set [3] turned out to be 128 µM.

Regarding `O=Cc1ccc(O)cc1` [4-HYDROXYBENZALDEHYDE], the result in data set [2] was Active. Further, in data set [3], the IC50 worked out at 476000 µM.

In the case of `O=C(O)/C=C/c1ccc(O)cc1` [COUMARIC ACID], the result in data set [2] was Active. For the same molecule, the IC50 in data set [3] turned out to be 29700 µM.

As for `COc1cc(/C=C/C(=O)O)ccc1O` [FERULATE], the result in data set [2] was Active. Further, the IC50 in data set [3] was found to be 75 µM.

Turning to `C[C@@H]1O[C@@H](OC[C@H]2O[C@@H](Oc3c(-c4ccc(O)c(O)c4)oc4cc(O)cc(O)c4c3=O)[C@H](O)[C@@H](O)[C@@H]2O)[C@H](O)[C@H](O)[C@H]1O` [RUTIN], the IC50 in data set [3] was found to be 38.6 µM.

As for `COc1cc(C=O)ccc1O` [VANILLIN], the result in data set [2] was Active. The IC50 in data set [3] came out at 14400 µM.

Values taken from ChEMBL document CHEMBL4190302, “Antarctic Moss Biflavonoids Show High Antioxidant and Ultraviolet-Screening Activity” (J Nat Prod, 2017).
